The values below come from ChEMBL document CHEMBL1166011, “A bastadin with potent and selective delta-opioid receptor binding affinity from the Australian sponge Ianthella flabelliformis” (J Nat Prod, 2010).

Calls of active or inactive are those of the source. No cut-off for these calls is given here.

The species entered for experiment [1] is Cavia porcellus. The experiment is described as follows: Displacement of [3H]DPDPE from delta opioid receptor in guinea pig forebrain at 100 uM by beta plate scintillation counting. In short, it runs like this:
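Pooled guinea pig forebrain membranes, Tris·HCl pH 7.4 prep with 37 °C 45 min preincubation to remove endogenous ligands. 1 nM [3H]DPDPE, 315 µg membrane protein, 10 µM naloxone defines nonspecific binding; 90 min rt. Single 100 µM screen, 2% final DMSO. Glass fiber B filtration, scintillation counting. % activity = 100 − % control.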
(In general: Displacement assays read how much labelled ligand stays bound in the presence of the test substance.)

The species named for experiment [2] is Cavia porcellus. The experiment is described as follows: Displacement of [3H]DAMGO from mu opioid receptor in guinea pig forebrain at 100 uM by beta plate scintillation counting. A digest of the protocol:
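Guinea pig forebrain membranes (pooled, homogenized in 50 mM Tris·HCl pH 7.4, preincubated 37 °C 45 min to strip endogenous ligands, washed). 1 nM [3H]DAMGO, 315 µg protein, nonspecific binding with 10 µM naloxone; 90 min rt. Compound at 100 µM in 2% final DMSO. Filtration onto glass fiber B mats. % activity = 100 − % control, specific binding.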

The species entered for experiment [3] is Cavia porcellus. Briefly: Displacement of [3H]U69593 from kappa opioid receptor in guinea pig cerebellum at 100 uM by beta plate scintillation counting. The experiment is classed as tissue-based. In short, it runs like this: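 Pooled guinea pig cerebellum membranes (Tris·HCl pH 7.4, endogenous ligands removed at 37 °C 45 min). 1 nM [3H]U69593, 190 µg protein, 10 µM naloxone for nonspecific binding; 90 min rt. Tested up to 100 µM, 2% final DMSO. Filtration onto glass fiber B mats presoaked in 0.01% polyethylenimine; % activity from specific binding.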

Experiment [4] in a line: Displacement of [3H]DPDPE from delta opioid receptor in guinea pig forebrain by beta plate scintillation counting. Also on record: species or system Cavia porcellus. In short, it runs like this:
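Delta binding on pooled guinea pig forebrain membranes with 1 nM [3H]DPDPE, 315 µg protein, 10 µM naloxone for nonspecific binding; 90 min rt, filtration onto glass fiber B mats. Concentration-response over 11 treatment levels, 2% final DMSO. IC50 and Ki from nonlinear least-squares fitting, model testing by ANOVA.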

The species entered for experiment [5] is Cavia porcellus. Briefly: Selectivity for guinea pig delta opioid receptor over guinea pig mu opioid receptor.
The species named for experiment [6] is Cavia porcellus. Briefly: Selectivity for guinea pig delta opioid receptor over guinea pig kappa opioid receptor.
Experiment [7] in a line: Displacement of [3H]U69593 from kappa opioid receptor in guinea pig cerebellum by beta plate scintillation counting.
Experiment [8] in a line: Displacement of [3H]DAMGO from mu opioid receptor in guinea pig forebrain by beta plate scintillation counting.

Take `O=C1N/C=C/c2ccc(c(Br)c2)Oc2cc(ccc2OS(=O)(=O)O)CCNC(=O)/C(=N/O)C(O)c2cc(Br)c(c(Br)c2)Oc2cc(cc(Br)c2O)C/C1=N\O` (stereo not given): the inhibition – broadly, the percentage by which the read-out fell short of the control – worked out at 86% in the experiment listed under Cavia porcellus [1] and 39% in the experiment filed under Cavia porcellus [2]. Besides, in the experiment listed under Cavia porcellus [3], the result was inactive.
Regarding `O=C1N/C=C/c2ccc(c(Br)c2)Oc2cc(ccc2OS(=O)(=O)O)CCNC(=O)/C(=N/O)Cc2cc(Br)c(c(Br)c2)Oc2cc(cc(Br)c2O)C/C1=N\O`, the values for the inhibition in the experiment listed under Cavia porcellus [1] and in the experiment filed under Cavia porcellus [2] were 87% and 57%, respectively. In the experiment listed under Cavia porcellus [3], the outcome was inactive.
Regarding `O=C1NCC(O)c2ccc(c(Br)c2)Oc2cc(ccc2O)CCNC(=O)/C(=N/O)C(O)c2cc(Br)c(c(Br)c2)Oc2cc(cc(Br)c2OS(=O)(=O)O)C/C1=N\O` (stereo not given) [BASTADIN 26], in experiment [4], the 50% inhibitory concentration (IC50) (usually the midpoint of a concentration-inhibition curve) worked out at 206 nM and the Ki – broadly, the equilibrium dissociation constant of an inhibitor or competing ligand from its target – came to 100 nM. Also, the Selectivity ratio in the experiment listed under Cavia porcellus [5] was over 1000. For the same compound, the inhibition result in the experiment listed under Cavia porcellus [2] was “inactive”. For the same compound, in the experiment filed under Cavia porcellus [3], the outcome was inactive. Further, the Selectivity ratio in the experiment listed under Cavia porcellus [6] is over 1000.
Take `C=CCN1CC[C@]23c4c5ccc(O)c4O[C@H]2C(=O)CC[C@@]3(O)[C@H]1C5` [NALOXONE]: the Ki in experiment [4] was found to be 30 nM; in experiment [7], 2.6 nM; in experiment [8], 3.9 nM.
